Assay results published in ChEMBL document CHEMBL4480420, “Specificity of extended O-aryloxycarbonyl hydroxamates as inhibitors of a class C β-lactamase” (Bioorg Med Chem, 2019).

How the values were obtained:
[1] = target: Beta-lactamase (Enterobacter cloacae) (UniProt P05364); assay: Irreversible inhibition of Enterobacter cloacae P99 beta-lactamase assessed as second-order rate constant for enzyme-inhibitor complex using cephalothin as substrate by spectrophotometric analysis
Procedure, shortened: (§1)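 Reactions ran at 25 °C in 20 mM MOPS, pH 7.5, with 0.1% BSA. Time courses: aliquots taken into 300 µM cephalothin, initial rates read at 270 nm. Titrations: 150 nM enzyme with 0–2.0 µM inhibitor, run to completion. Both datasets were fitted together to an acylation/partition scheme, k2 fixed at 100 s⁻¹. k_i = k1/(1 + k2/k3).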

[2] = target: Beta-lactamase (Enterobacter cloacae) (UniProt P05364); assay: Irreversible inhibition of Enterobacter cloacae P99 beta-lactamase assessed as ratio of K2/K3 using cephalothin as substrate by spectrophotometric analysis; procedure, shortened: as §1
Beta-lactamase = Beta-lactamase (Enterobacter cloacae, UniProt P05364); assay: Irreversible inhibition of Enterobacter cloacae P99 beta-lactamase using cephalothin as substrate by spectrophotometric analysis
Beta-lactamase, sequence (P05364 whole entry): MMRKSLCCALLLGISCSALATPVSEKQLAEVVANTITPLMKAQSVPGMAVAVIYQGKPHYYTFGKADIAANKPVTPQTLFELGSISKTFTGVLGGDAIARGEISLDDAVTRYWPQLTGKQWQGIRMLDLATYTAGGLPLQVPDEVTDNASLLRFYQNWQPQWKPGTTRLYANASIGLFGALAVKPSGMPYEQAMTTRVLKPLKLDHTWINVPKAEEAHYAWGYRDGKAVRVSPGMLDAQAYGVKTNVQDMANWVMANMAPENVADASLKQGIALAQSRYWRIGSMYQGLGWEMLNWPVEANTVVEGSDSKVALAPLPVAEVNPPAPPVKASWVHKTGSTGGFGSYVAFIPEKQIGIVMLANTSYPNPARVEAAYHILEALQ
Procedure, shortened: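 P99 class C β-lactamase (stock concentration by A280, ε 7.1 x 10⁴ M⁻¹cm⁻¹) incubated with inhibitor in 20 mM MOPS pH 7.5, 0.1% BSA, 25 °C. Aliquots diluted 1:50 into 300 μM cephalothin; initial rates followed at 270 nm over time. Titration: 150 nM enzyme with 0–2.0 μM inhibitor to end-point. Time-course and titration data fitted jointly to Scheme 2, k2 fixed at 100 s⁻¹, giving k1, k2/k3 and k_i.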

[3] = target: Beta-lactamase (Enterobacter cloacae) (UniProt P05364); assay: Binding affinity to Enterobacter cloacae P99 beta-lactamase assessed as increase in molecular weight of enzyme-compound complex by mass-spectra analysis (reference value: 39192 Da)
Procedure, shortened: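 P99 enzyme was analysed by electrospray MS before and after inactivation. Protein was precipitated with trichloroacetic acid, then the precipitate was washed and dried before analysis.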

Beta-lactamase (Enterobacter cloacae), sequence (P05364 21-381 limits assumed): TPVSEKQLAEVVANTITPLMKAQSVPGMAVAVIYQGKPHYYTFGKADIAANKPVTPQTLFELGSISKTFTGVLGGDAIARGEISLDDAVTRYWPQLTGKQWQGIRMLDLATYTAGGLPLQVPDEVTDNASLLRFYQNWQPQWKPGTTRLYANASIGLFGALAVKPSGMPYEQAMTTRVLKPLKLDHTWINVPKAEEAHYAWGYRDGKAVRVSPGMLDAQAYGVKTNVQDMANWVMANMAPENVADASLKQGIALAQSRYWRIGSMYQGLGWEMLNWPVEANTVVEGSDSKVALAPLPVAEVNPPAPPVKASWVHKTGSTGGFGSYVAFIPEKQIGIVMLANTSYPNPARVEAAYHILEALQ

O=C(NOC(=O)Oc1ccccc1)OCc1ccccc1
K [1]: 6.1 ×10³ /M/s
Ratio [2]: 2
second-order inactivation rate constant (k_i) (Beta-lactamase): 2 ×10³ /M/s

N[C@H](CCCOC(=O)NOC(=O)Oc1ccccc1)C(=O)O
K [1]: 3.5 ×10⁴ /M/s
Ratio [2]: 1.25
second-order inactivation rate constant (k_i) (Beta-lactamase): 1.6 ×10⁴ /M/s

CCCCOC(=O)NOC(=O)Oc1ccccc1
K [1]: 3.6 ×10³ /M/s
Ratio [2]: 2.4
Activity [3]: 185 Da
second-order inactivation rate constant (k_i) (Beta-lactamase): 1.1 ×10³ /M/s

O=C(O)CCCCOC(=O)NOC(=O)Oc1ccccc1
K [1]: 2.8 ×10⁴ /M/s
Ratio [2]: 2.3
Activity [3]: 26 Da
second-order inactivation rate constant (k_i) (Beta-lactamase): 8.5 ×10³ /M/s

N[C@H](Cc1ccc(OC(=O)NOC(=O)Oc2ccccc2)cc1)C(=O)O
K [1]: 360 M⁻¹ s⁻¹
Ratio [2]: < 1
Activity [3]: 26 Da
second-order inactivation rate constant (k i) (Beta-lactamase): 180 to 360 M⁻¹ s⁻¹

O=C(NOC(=O)Oc1ccccc1)OCCc1ccccc1
K [1]: 3.7 ×10⁴ /M/s
Ratio [2]: 25
Activity [3]: 26 Da
second-order inactivation rate constant (k_i) (Beta-lactamase): 1.4 ×10³ /M/s
